The values below come from ChEMBL document CHEMBL1145127 (J Med Chem, 2003).

In data set [1] the target is cGMP-specific 3',5'-cyclic phosphodiesterase (Bos taurus, UniProt Q28156). The data set is described as follows: In vitro inhibitory activity against bovine phosphodiesterase 5.
For data set [2], the species on record is Rattus norvegicus. The data set is described as follows: Effective concentration against rat aortic smooth muscle cell. The data set is classed as functional. The gist of the method:
(§1)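 Rat aortic smooth muscle cells cultured in DMEM with 10% fetal calf serum at 37 °C, seeded at (2-5) × 10⁴ cells/well and used confluent after 3-5 days. Cells preincubated 30 min at 37 °C in PBS with inhibitor, then stimulated with atrial natriuretic factor (0.1 µM) 10 min. Intracellular cGMP extracted with 65% ethanol. Triplicate wells, DMSO ≤0.1%. EC50 taken as concentration giving half-maximal cGMP increase.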

The species entered for data set [3] is Rattus norvegicus. The data set is described as follows: Increased intracellular cGMP concentration in rat aortic smooth cells (RSMC) using atrial natriuretic factor. The class given is functional, cell-based. The conditions noted are these: Aorta. The gist of the method:
as §1

Data set [4] is described as follows: Oral bioavailability in rat was determined. The conditions noted are these: in vivo. The data set is classed as ADME, organism-based.
The nature of data set [5]: The total clearance time in plasma in rat was determined. The data set is classed as ADME, organism-based.
A short description of data set [6]: Half life in rat. The class given is ADME, organism-based. The conditions noted are these: in vivo.
The target in data set [7] is Phosphodiesterase 6. As to the kind of experiment: Inhibition of bovine retina PDE6 (Phosphodiesterase 6). The class given is protein assay, Bos taurus.
Data set [8] deals with cGMP-dependent 3',5'-cyclic phosphodiesterase (Homo sapiens, UniProt O00408). The data set is described as follows: Inhibition of Human recombinant PDE2 (Phosphodiesterase 2).
cGMP-dependent 3',5'-cyclic phosphodiesterase, sequence (O00408 whole entry): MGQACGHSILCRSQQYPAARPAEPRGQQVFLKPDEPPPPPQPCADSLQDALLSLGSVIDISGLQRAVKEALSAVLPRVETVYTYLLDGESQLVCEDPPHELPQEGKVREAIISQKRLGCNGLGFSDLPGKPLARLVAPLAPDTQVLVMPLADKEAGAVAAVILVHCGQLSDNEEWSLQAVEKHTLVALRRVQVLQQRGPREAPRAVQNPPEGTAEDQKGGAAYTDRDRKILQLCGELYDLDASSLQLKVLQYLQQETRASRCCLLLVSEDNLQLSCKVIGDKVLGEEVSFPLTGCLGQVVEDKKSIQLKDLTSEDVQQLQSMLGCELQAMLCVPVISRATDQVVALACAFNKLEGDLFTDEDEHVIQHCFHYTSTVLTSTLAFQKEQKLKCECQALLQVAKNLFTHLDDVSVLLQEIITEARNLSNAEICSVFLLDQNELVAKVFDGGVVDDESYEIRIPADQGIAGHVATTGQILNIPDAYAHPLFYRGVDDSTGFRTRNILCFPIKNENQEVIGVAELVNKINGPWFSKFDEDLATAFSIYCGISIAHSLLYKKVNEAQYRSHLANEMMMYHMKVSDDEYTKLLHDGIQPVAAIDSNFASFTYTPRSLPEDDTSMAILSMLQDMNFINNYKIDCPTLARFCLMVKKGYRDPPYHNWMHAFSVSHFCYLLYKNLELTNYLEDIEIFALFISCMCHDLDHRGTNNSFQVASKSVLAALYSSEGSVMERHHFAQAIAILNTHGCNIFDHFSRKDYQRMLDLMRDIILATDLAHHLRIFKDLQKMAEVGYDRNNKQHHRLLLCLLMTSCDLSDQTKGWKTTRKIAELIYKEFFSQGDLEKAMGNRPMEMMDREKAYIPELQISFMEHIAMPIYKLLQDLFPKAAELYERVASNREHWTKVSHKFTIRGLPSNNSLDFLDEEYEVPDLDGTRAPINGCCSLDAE
The target of data set [9] is Phosphodiesterase 3B (Bos taurus, UniProt E1BN64). As to the kind of experiment: Inhibition of bovine aorta PDE3 (Phosphodiesterase 3).
Phosphodiesterase 3B, sequence (E1BN64 whole entry): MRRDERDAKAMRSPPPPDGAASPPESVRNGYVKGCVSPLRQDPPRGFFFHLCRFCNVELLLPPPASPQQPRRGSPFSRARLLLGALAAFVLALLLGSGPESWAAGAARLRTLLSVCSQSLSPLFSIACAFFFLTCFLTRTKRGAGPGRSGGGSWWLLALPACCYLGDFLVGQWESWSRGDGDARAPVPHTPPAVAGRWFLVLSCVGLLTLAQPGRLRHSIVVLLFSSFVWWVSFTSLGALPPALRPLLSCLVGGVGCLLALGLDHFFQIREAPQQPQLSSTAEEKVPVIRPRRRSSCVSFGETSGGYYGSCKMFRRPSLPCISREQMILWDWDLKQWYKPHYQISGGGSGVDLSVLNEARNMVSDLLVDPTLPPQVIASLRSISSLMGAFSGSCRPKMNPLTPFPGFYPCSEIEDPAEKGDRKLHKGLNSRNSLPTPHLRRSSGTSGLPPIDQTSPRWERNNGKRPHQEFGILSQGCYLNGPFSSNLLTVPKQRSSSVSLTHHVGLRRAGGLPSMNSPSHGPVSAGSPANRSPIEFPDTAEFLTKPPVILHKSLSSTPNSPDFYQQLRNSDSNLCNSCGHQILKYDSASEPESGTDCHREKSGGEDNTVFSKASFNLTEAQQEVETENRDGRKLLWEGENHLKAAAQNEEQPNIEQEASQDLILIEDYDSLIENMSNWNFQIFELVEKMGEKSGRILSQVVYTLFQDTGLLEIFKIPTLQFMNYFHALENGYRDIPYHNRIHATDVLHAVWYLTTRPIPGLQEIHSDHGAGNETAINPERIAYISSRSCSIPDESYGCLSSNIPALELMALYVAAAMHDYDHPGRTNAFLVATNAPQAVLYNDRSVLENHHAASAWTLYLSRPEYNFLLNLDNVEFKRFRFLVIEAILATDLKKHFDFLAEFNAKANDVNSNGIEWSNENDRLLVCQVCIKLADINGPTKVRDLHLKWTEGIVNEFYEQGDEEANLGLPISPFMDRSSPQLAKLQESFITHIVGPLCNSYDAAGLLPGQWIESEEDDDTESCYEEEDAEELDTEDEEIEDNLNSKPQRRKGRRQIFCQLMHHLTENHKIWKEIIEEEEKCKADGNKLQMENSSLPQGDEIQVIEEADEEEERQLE
The target of data set [10] is Phosphodiesterase 1 (Bos taurus, UniProt Q01061+P14100). As to the kind of experiment: Inhibition of bovine aorta PDE1 (Phosphodiesterase 1). The data set is classed as protein assay.
In data set [11] the target is cGMP-specific 3',5'-cyclic phosphodiesterase (Bos taurus) (UniProt Q28156). As to the kind of experiment: Inhibition of bovine PDE5 (Phosphodiesterase 5). The conditions noted are these: concentration not given here.

As a reminder, the IC50 is the concentration that inhibits the measured activity by half. As usually defined, the EC50 is the concentration at which the effect is half-maximal. Read a low EC50 as an effect from little substance. As for `CCCCN1CC(=O)N2C(c3ccc(C)cc3)c3[nH]c4ccccc4c3C[C@@H]2C1=O` (some centres not stated), in data set [1], the half-inhibitory concentration (IC50) amounted to 26 nM. The compound further returned a concentration giving a half-maximal response (EC50) in [2] (Rattus norvegicus) of 350 nM.
The compound `CCCCN1CC(=O)N2C(c3ccc(OC)cc3)c3[nH]c4ccccc4c3C[C@@H]2C1=O` (some centres not stated) showed a half-inhibitory concentration (IC50) in data set [1] of 70 nM. The compound also registered an EC50 in data set [2] (Rattus norvegicus) above 10000 nM.
Consider `CN1C[C@H]2Cc3c([nH]c4ccccc34)[C@@H](c3ccc4c(c3)OCO4)N2C1=O`, for which the IC50 in data set [1] turned out to be 60 nM. In addition, in [2] (Rattus norvegicus), the 50% effective concentration (EC50) is above 10000 nM.
In the case of `O=C1NCC(=O)N2[C@H](c3ccc4c(c3)OCO4)c3[nH]c4ccccc4c3C[C@H]12` (stereo in doubt; 16) [NORTADALAFIL], in data set [1], the midpoint of inhibition, the IC50, lay at 11 nM. This compound also gave an EC50 in [2] (Rattus norvegicus) of 300 nM.
In data set [1], `COc1ccc([C@@H]2c3[nH]c4ccccc4c3C[C@@H]3C(=O)N(CC4CC4)CC(=O)N23)cc1` yielded an IC50 of 6 nM. Moreover, the midpoint of the response in data set [2] (Rattus norvegicus), the EC50, lay at 500 nM.
The corresponding values for `COc1ccc(C2c3[nH]c4ccccc4c3C[C@@H]3C(=O)N(Cc4ccccc4)C(=O)N23)cc1` (some centres not stated) are 18 nM and above 10000 nM.
In turn, `CCCCN1C[C@H]2Cc3c([nH]c4ccccc34)[C@@H](c3ccc(OC)cc3)N2C1` yielded an IC50 in [1] above 10000 nM.
`CCCCN1C(=O)C2Cc3c([nH]c4ccccc34)C(c3ccc(OC)cc3)N2C1=O` (configuration not stated) had an EC50 in [2] (Rattus norvegicus) of 1000 nM.
Compound `CCCCN1C(=O)[C@H]2Cc3c([nH]c4ccccc34)C(c3ccc(OC)cc3)N2C1=O` (some centres not stated) gave a concentration giving a half-maximal response (EC50) in data set [3] of 700 nM.
`O=C1[C@H]2Cc3c([nH]c4ccccc34)C(c3ccc4c(c3)OCO4)N2C(=O)N1Cc1ccccc1` (some centres not stated) registered a concentration for half-maximal inhibition (IC50) in [1] of 6 nM. In data set [2] (Rattus norvegicus), this compound displayed an EC50 of 3000 nM.
`CCCCN1CC(=O)N2[C@H](c3ccc4c(c3)OCO4)c3[nH]c4ccccc4c3C[C@@H]2C1=O` (stereo in doubt) came in with an IC50 in data set [1] of 5 nM. In [2], this compound showed an EC50 of 600 nM.
Turning to `CCCCN1CC(=O)N2C(c3ccccc3)c3[nH]c4ccccc4c3C[C@@H]2C1=O` (some centres not stated), in data set [1], the IC50 amounted to 91 nM. This compound had a concentration for a half-maximal effect (EC50) in [2] (Rattus norvegicus) above 10000 nM.
Take `O=C1[C@H]2Cc3c([nH]c4ccccc34)[C@@H](c3ccc4c(c3)OCO4)N2C(=O)CN1C1CCCCC1`: the IC50 in data set [1] is 5 nM. In [2] (Rattus norvegicus), this compound returned an EC50 of 300 nM.
Turning to `O=C1[C@H]2Cc3c([nH]c4ccccc34)[C@@H](c3ccc4c(c3)OCO4)N2C(=O)CN1Cc1ccccc1`, the IC50 in [1] was determined as 3 nM. In data set [2] (Rattus norvegicus), this compound yielded an EC50 of 800 nM.
Consider `CCCCN1CC(=O)N2C(c3ccc4c(c3)OCO4)c3[nH]c4ccccc4c3C[C@@H]2C1=O` (single isomer, unassigned), for which the IC50 in [1] is 138 nM. Further, in [2] (Rattus norvegicus), the half-maximal effective concentration (EC50) stood at 3500 nM.
For orientation: bioavailability means the share of a dose that reaches the circulation, judged against a reference dose that is usually intravenous. A high value points to much systemic uptake. The term clearance denotes the rate of elimination divided by the concentration. A low value points to a low capacity for elimination. One may read the half-life as how long it takes for the measured level to halve. High values mean slow loss, low ones fast loss. In data set [4], `CN1CC(=O)N2[C@H](c3ccc4c(c3)OCO4)c3[nH]c4ccccc4c3C[C@@H]2C1=O` (stereo in doubt; 12a) showed a bioavailability of 63%. Moreover, the clearance in [5] was found to be 5.1 mL/min/kg. In addition, the half-life in [6] was 2.4 h. Moreover, the IC50 was 5100 nM in data set [7], above 10000 nM in data set [8], above 10000 nM in data set [9] and above 10000 nM in [10]. Besides, the EC50 in data set [2] turned out to be 150 nM.
For `COc1ccc([C@@H]2c3[nH]c4ccccc4c3C[C@@H]3C(=O)N(C)CC(=O)N23)cc1`, inhibition in data set [1] was half-maximal at 41 nM (IC50). In data set [2] (Rattus norvegicus), the half-maximal effective concentration (EC50) came to 200 nM.
`Cc1ccc([C@@H]2c3[nH]c4ccccc4c3C[C@@H]3C(=O)N(CC4CC4)CC(=O)N23)cc1`: the half-maximal inhibitory concentration (IC50) in data set [1] is 23 nM. This compound also came in with a half-maximal effective concentration (EC50) in [2] (Rattus norvegicus) of 600 nM.
As for `CCCCN1CC(=O)N2C(c3ccc(Cl)cc3)c3[nH]c4ccccc4c3C[C@@H]2C1=O` (some centres not stated), in data set [1], half-maximal inhibition (IC50) required 15 nM. This compound gave an EC50 in [2] (Rattus norvegicus) above 10000 nM.
In the case of `O=C1NCC(=O)N2[C@H](c3ccc4c(c3)OCO4)c3[nH]c4ccccc4c3C[C@H]12` (stereo in doubt) [NORTADALAFIL], in data set [1], the half-maximal inhibitory concentration (IC50) turned out to be 12 nM. The same compound gave an EC50 in data set [2] of 600 nM.
Compound `CCCCN1CC(=O)N2[C@H](c3ccc4c(c3)OCO4)c3[nH]c4ccccc4c3C[C@@H]2C1=O` (stereo in doubt; 13) displayed an IC50 in [1] of 3 nM. In data set [2] (Rattus norvegicus), this compound had a concentration for a half-maximal effect (EC50) of 1000 nM.
In the case of `CCCCN1CC(=O)N2[C@H](c3ccc(OC)cc3)c3[nH]c4ccccc4c3C[C@@H]2C1=O`, half-maximal inhibition in [1] (IC50) required 5 nM. In addition, the response in [2] (Rattus norvegicus) was half-maximal at 1500 nM (EC50).
The compound `CC(C)N1CC(=O)N2[C@H](c3ccc4c(c3)OCO4)c3[nH]c4ccccc4c3C[C@@H]2C1=O` (stereo in doubt) had an IC50 in data set [1] of 6 nM. For the same compound, in data set [2], the EC50 is 500 nM.
Regarding `CCCc1nn(C)c2c(=O)[nH]c(-c3cc(S(=O)(=O)N4CCN(C)CC4)ccc3OCC)nc12`, the IC50 in [9] was determined as 9200 nM.
Broadly, the inhibition is how much of the control response was suppressed. Lower therefore signals a response near the control. Take `CCCCN1CC(=O)N2C(c3ccc(OC)c(OC)c3)c3[nH]c4ccccc4c3C[C@@H]2C1=O` (some centres not stated): the inhibition in data set [11] amounted to 62%.
Turning to `COc1ccc([C@@H]2c3[nH]c4ccccc4c3C[C@@H]3C(=O)N(C4CCCC4)CC(=O)N23)cc1`, in data set [1], 17 nM corresponded to half-maximal inhibition (IC50). Besides, the response in data set [2] (Rattus norvegicus) was half-maximal at 200 nM (EC50).
`CC(C)N1CC(=O)N2[C@H](c3ccc4c(c3)OCO4)c3[nH]c4ccccc4c3C[C@@H]2C1=O` (stereo in doubt; 14) returned a concentration for half-maximal inhibition (IC50) in data set [1] of 8 nM. This compound also had an EC50 in [2] of 150 nM.
For the compound `CCCCN1CC(=O)N2C(c3ccc(C#N)cc3)c3[nH]c4ccccc4c3C[C@@H]2C1=O` (some centres not stated), the IC50 in [1] was 758 nM.
With `COc1ccc([C@H]2c3[nH]c4ccccc4c3C[C@@H]3C(=O)N(Cc4ccccc4)CN23)cc1`, 60 nM corresponded to half-maximal inhibition in data set [1] (IC50). For the same compound, in [2] (Rattus norvegicus), the concentration giving a half-maximal response (EC50) was above 10000 nM.
Turning to `CN1CC(=O)N2[C@H](c3ccc4c(c3)OCO4)c3[nH]c4ccccc4c3C[C@@H]2C1=O` (stereo in doubt), the EC50 in data set [2] came out at 500 nM.
For `CCN1CC(=O)N2[C@H](c3ccc(OC)cc3)c3[nH]c4ccccc4c3C[C@@H]2C1=O`, in data set [2] (Rattus norvegicus), the EC50 was 500 nM.
With `COc1ccc(C2c3[nH]c4ccccc4c3C[C@@H]3C(=O)N(C)C(=O)N23)cc1` (some centres not stated), in [1], the IC50 amounted to 10 nM. For the same compound, the midpoint of the response in data set [2] (Rattus norvegicus), the EC50, lay at 1000 nM.
